Measurements published in ChEMBL document CHEMBL1146088 (J Med Chem, 2006).

Legend:
[1] = molecular target: T1, Transient receptor potential cation channel subfamily V member 1 (Homo sapiens, UniProt Q8NER1); assay: Agonist activity on human recombinant TRPV1-mediated enhancement of intracellular calcium concentration in HEK293 cells; format: functional, cell-based
Method in brief: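 HEK-293 cells stably overexpressing human TRPV1, plated on poly-L-lysine the day before. Loaded 2 h at 25 °C with 4 µM Fluo-3 methyl ester (0.04% Pluronic), washed, trypsinized and resuspended in Tyrode pH 7.4. Stirred-cuvette fluorescence (ex 488/em 540 nm) at 25 °C, read before and after compound at various concentrations. EC50 is the concentration giving half-maximal stimulation.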

Rattus norvegicus = organism: Rattus norvegicus; assay: Metabolic stability in rat brain membrane assessed by inhibition of AEA hydrolysis; format: ADME
Method in brief: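 Mixture extracted with 2 volumes CHCl3/CH3OH 2:1. [14C]ethanolamine in the aqueous phase counted by scintillation. Value is the concentration giving 50% inhibition of hydrolysis.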

Cannabinoid receptor 2 = Cannabinoid receptor 2 (Homo sapiens, UniProt P34972); assay: Binding affinity to human recombinant CB2 receptor expressed in COS cells; format: cell-based
Chain of Cannabinoid receptor 2 (P34972 whole entry): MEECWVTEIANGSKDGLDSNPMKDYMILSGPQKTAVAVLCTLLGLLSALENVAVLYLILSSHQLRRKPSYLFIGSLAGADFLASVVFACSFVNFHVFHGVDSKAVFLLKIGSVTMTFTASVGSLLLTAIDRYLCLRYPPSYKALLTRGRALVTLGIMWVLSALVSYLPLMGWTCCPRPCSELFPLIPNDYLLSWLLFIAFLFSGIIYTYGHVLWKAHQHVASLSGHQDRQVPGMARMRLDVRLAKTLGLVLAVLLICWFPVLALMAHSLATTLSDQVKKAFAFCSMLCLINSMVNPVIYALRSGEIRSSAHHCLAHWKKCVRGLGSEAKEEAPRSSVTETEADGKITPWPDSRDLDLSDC

RBL-2H3 = assay: Inhibition of AEA uptake in RBL2H3 cells; format: functional, cell-based, Rattus norvegicus, Wistar
Method in brief: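 RBL-2H3 cells incubated 5 min at 37 °C with [14C]AEA (2.4 µM, 10 000 cpm), with or without varying inhibitor concentrations. Medium extracted with CHCl3/CH3OH 2:1. Residual [14C]AEA in the lyophilized organic phase was measured by scintillation counting as an index of uptake.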

Cannabinoid receptor 1 = Cannabinoid receptor 1 (Homo sapiens, UniProt P21554); assay: Binding affinity to human recombinant CB1 receptor expressed in COS cells; format: cell-based
Chain of Cannabinoid receptor 1 (P21554 whole entry): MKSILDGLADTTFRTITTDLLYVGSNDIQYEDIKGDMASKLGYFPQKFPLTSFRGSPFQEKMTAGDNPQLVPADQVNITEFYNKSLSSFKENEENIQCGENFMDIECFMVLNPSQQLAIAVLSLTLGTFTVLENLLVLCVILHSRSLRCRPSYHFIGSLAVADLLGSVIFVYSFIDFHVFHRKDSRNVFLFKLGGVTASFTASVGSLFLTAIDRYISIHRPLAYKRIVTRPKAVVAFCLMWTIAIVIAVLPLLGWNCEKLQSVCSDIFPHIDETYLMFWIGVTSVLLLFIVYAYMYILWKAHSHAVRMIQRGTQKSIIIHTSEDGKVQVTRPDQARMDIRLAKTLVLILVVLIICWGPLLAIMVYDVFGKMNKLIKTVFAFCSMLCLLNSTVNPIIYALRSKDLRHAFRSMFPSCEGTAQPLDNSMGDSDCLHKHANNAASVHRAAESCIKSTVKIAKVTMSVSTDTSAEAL

[2] = molecular target: T1, Transient receptor potential cation channel subfamily V member 1; assay: Maximal agonist activity on human recombinant TRPV1-mediated enhancement of intracellular calcium concentration in HEK293 cells at 10 uM; format: functional, cell-based
Method in brief: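 Fluo-3-loaded HEK-293 cells overexpressing human TRPV1, in Tyrode pH 7.4 at 25 °C, fluorescence ex 488/em 540 nm. Compound at 10 µM. Peak rise in intracellular Ca2+ expressed as percent of the response to ionomycin (4 µM).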

[3] = Rattus norvegicus, Brain, read-out: IC50
[4] = Rattus norvegicus, Wistar, RBL-2H3, read-out: IC50

T1 sequence (Q8NER1 whole entry): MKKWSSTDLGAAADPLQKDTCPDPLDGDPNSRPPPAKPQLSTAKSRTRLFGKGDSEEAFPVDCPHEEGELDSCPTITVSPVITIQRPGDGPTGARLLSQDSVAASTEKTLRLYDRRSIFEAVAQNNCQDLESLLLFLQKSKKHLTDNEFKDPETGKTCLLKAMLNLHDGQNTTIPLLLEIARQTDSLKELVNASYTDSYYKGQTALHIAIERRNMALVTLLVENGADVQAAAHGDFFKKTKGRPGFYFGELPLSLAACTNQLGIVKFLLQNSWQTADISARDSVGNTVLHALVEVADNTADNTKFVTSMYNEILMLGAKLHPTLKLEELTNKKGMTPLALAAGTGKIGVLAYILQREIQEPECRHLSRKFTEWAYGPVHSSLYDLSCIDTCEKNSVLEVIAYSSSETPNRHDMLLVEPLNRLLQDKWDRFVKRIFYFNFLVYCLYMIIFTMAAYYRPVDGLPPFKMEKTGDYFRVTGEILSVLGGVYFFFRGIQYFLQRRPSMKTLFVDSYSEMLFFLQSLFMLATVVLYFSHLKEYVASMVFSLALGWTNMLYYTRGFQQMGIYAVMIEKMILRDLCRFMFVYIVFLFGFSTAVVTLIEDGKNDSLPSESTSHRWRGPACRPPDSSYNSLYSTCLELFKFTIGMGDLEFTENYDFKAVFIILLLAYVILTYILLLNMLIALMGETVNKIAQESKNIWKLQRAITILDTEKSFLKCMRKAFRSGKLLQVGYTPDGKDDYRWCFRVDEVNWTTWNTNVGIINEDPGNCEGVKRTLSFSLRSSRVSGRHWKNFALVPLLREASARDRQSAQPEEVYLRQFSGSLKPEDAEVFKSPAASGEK

Row | Structure (SMILES) | EC50 ([1]; hek293) | IC50 (Rattus norvegicus) | Ki (Cannabinoid receptor 2; cos) | IC50 (RBL-2H3; rbl-2h3) | Ki (Cannabinoid receptor 1; cos) | Emax [2] [%] | EC50 ([1]; read-out: EC50) [µM] | IC50 (Rattus norvegicus; [3]) [µM] | Ki (Cannabinoid receptor 2; read-out: Ki) [µM] | IC50 (RBL-2H3; [4]) [µM] | Ki (Cannabinoid receptor 1; read-out: Ki) [µM]
1 | CCCCCCCCCCCCCCCC(=O)NCCO [PALMIDROL] | Not Active | Not Active | Not Active | Not Active | Not Active | – | – | – | – | – | –
2 | CCCCCCCC/C=C\CCCCCCCC(=O)NOCCO | – | – | – | – | – | 50 | 0.32 | > 50 | 3.8 | 22.5 | > 10
3 | CCCCC/C=C\C/C=C\C/C=C\C/C=C\CCCC(=O)ONCCO | – | – | – | – | – | 28 | – | > 50 | 2.4 | > 25 | 3.5
4 | CCCCC/C=C\C/C=C\C/C=C\C/C=C\CCCC(=O)N(O)CCO | – | – | – | – | – | 55.3 | 0.26 | > 50 | 1.9 | > 25 | 3.9
5 | CCCCCCCC/C=C\CCCCCCCC(=O)NCCO [OLEOYLETHANOLAMIDE] | – | – | – | – | – | 50.1 | 0.89 | 23 | > 10 | 20 | 1.1
6 | CCCCCCCCCCCCCCCC(=O)NOCCO | – | – | – | – | – | 11.2 | – | > 50 | > 10 | > 25 | > 10
7 | CCCCCCCC/C=C\CCCCCCCC(=O)N(O)CCO | – | – | – | – | – | 53.5 | 0.4 | > 50 | 5.4 | 20 | > 10
8 | CCCCCCCCCCCCCCCC(=O)ONCCO | – | – | – | – | – | 1.8 | – | > 50 | > 10 | > 25 | > 10
9 | CCCCC/C=C\C/C=C\C/C=C\C/C=C\CCCC(=O)NOCCO | – | – | – | – | – | 58.5 | 0.25 | 25 | 0.081 | > 25 | 0.47
10 | CCCCCCCCCCCCCCCC(=O)N(O)CCO | – | – | – | – | – | 37 | 0.6 | > 50 | > 10 | > 25 | > 10
11 | CCCCCCCC/C=C\CCCCCCCC(=O)ONCCO | – | – | – | – | – | 14.3 | – | > 50 | 8.6 | > 25 | > 10
12 | CCCCC/C=C\C/C=C\C/C=C\C/C=C\CCCC(=O)NCCO [ANANDAMIDE] | – | – | – | – | – | 54.7 | 0.49 | 19 | – | 14.5 | –
